Measurements reported in paper PMC7392083 (Journal of the American Chemical Society, 2020).
Read-outs that look alike come from different tables or passages of the source.

Legend:
hItln-1 = conditions: cited from earlier work
[1] = biological target: T1, human intelectin-1 (hItln-1) (Homo sapiens, UniProt Q8WWA0); test: ELISA of hItln-1 binding to immobilized BSA-conjugated monosaccharides; conditions: for Kd by ELISA: BSA-conjugated heptose sugars, single-site binding fit; for binding to hItln-1 by ELISA: saccharide conjugated in multiple copies to BSA and immobilized
In short: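 Sugar–BSA conjugates were adsorbed in PBS (1.5 μM sugar), 1 h RT, then blocked with 5% BSA in HEPES-T for 2 h. Serially diluted Strep-hItln-1 in HEPES-T + BSA was bound 2 h RT. Detection used anti-Strep-tag HRP (1:10,000, 2 h RT), then TMB quenched with 2 M H2SO4, read at 450 nm. One-site binding fit gave Kd. Mean ± SEM, n = 2 technical replicates.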

[2] = biological target: T1, human intelectin-1 (hItln-1); test: Biolayer interferometry; format: binding; conditions: for ΔΔG relative free energy of binding compared to Galf: column Galf; for ΔΔG relative free energy of binding compared to Glycerol 1-phosphate: column Glycerol 1-phosphate; for ΔΔG relative free energy of binding compared to KDO: column KDO; for ΔΔG relative free energy of binding compared to KO: column KO
[3] = ΔΔG = 0.593 (kcal/mol) ln(IC50,row/IC50,column)

T1 sequence (Q8WWA0 19-313): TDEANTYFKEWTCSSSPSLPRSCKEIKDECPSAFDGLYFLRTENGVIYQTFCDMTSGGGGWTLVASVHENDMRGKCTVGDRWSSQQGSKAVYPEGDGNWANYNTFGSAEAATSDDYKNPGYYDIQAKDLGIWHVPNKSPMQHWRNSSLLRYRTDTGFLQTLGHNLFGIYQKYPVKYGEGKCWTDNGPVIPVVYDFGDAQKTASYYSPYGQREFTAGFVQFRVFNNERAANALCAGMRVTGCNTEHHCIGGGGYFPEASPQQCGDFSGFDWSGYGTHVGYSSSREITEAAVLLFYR

Compound | binding to hItln-1 (hItln-1) | binding to hItln-1 (hItln-1; listed as N-acetyl neuraminic acid) | Kd by ELISA [1] | binding to hItln-1 by ELISA [1] | ΔΔG relative free energy of binding compared to Galf [2, 3] [kcal/mol] | ΔΔG relative free energy of binding compared to Glycerol 1-phosphate [2, 3] [kcal/mol] | ΔΔG relative free energy of binding compared to KDO [2, 3] [kcal/mol] | ΔΔG relative free energy of binding compared to KO [2, 3] [kcal/mol] | IC50 value higher than that of allyl-KO ([2]; ratio of IC50 values) [fold] | ΔΔG relative free energy of binding compared to D,D-heptose ([2]; ΔΔG = 0.593 (kcal/mol) ln(IC50,row/IC50,column), column D,D-heptose) [kcal/mol] | IC50 [2] [µM]
CC(=O)N[C@H]1[C@H]([C@H](O)[C@H](O)CO)OC(O)(C(=O)O)C[C@@H]1O (stereo partly shown) [sialic acid, N-acetyl neuraminic acid] | not a ligand | does not bind |  |  |  |  |  |  |  |  | 
OC[C@@H](O)[C@H]1O[C@H](O)[C@@H](O)[C@@H](O)[C@@H]1O [D,D-heptose, D-glycero-α-D-manno-heptose] |  |  | could not be determined | no measurable binding | 0.8 | 0.7 | 0.9 | 1.3 |  |  | 
OC[C@H](O)[C@H]1O[C@H](O)[C@@H](O)[C@@H](O)[C@@H]1O [L,D-heptose, L-glycero-α-D-manno-heptose] |  |  | could not be determined | no measurable binding | 2.0 | 1.9 | 2.0 | 2.4 | 80 | 1.2 | 
O=P(O)(O)OC[C@H](O)CO [Glycerol 1-phosphate, D-glycerol 1-phosphate] |  |  |  |  | 0.1 |  | 0.2 | 0.7 |  |  | 
OC[C@@H](O)[C@@H]1O[C@@H](O)[C@H](O)[C@H]1O [Galf, β-D-galactofuranose] |  |  |  | bound |  |  | 0.1 | 0.6 |  |  | 
C=CCO[C@@]1(C(=O)O)O[C@H]([C@H](O)CO)[C@H](O)[C@H](O)[C@@H]1O [KO, prop-2-en-1-yl D-glycero-alpha-D-talo-oct-2-ulopyranosidonic acid] |  |  |  | bound | -0.6 |  |  |  |  |  | 700
